Measured values reported in ChEMBL document CHEMBL3232906, “2-Amino-3-(phenylsulfanyl)norbornane-2-carboxylate: an appealing scaffold for the design of Rac1-Tiam1 protein-protein interaction inhibitors” (J Med Chem, 2014).
Active and inactive are the calls of the source. No cut-off for these calls is given here.

Legend:
[1] = molecular target: T1, Ras-related C3 botulinum toxin substrate 1/T-lymphoma invasion and metastasis-inducing protein 1 (Homo sapiens, UniProt P63000+Q13009); experiment: Inhibition of Rac1-Tiam1 interaction in human smooth muscle cells assessed as reduction of PDGF-BB stimulated GTP bound Rac1 level preincubated for 4 hrs followed by PDGF-BB stimulation measured after 2 mins by G-LISA assay; type: cell-based
Method in brief: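 SMCs serum-starved (0.4% FCS, 48 h) after seeding at 2 × 10^5/35 mm dish, treated 4 h with compound at 1, 2.5, 5 and 10 μM final, then stimulated with PDGF-BB 20 ng/mL for 2 min. Rac1–GTP in lysates read by G-LISA (Rac1-RBD plate, primary antibody plus HRP secondary). IC50 from concentration–response; triplicates, mean ± SD.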

[2] = molecular target: T1, Ras-related C3 botulinum toxin substrate 1/T-lymphoma invasion and metastasis-inducing protein 1; experiment: Inhibition of Rac1-Tiam1 interaction in human smooth muscle cells assessed as reduction of PDGF-BB stimulated GTP bound Rac1 level at 10 uM preincubated for 4 hrs followed by PDGF-BB stimulation measured after 2 mins by G-LISA assay relative to control; type: cell-based
Method in brief: (§1)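 Cultured human aortic SMCs seeded at 2 × 10^5/35 mm dish in DMEM + 10% FCS, switched after 24 h to 0.4% FCS for 48 h. Compounds (DMSO stocks) added at 10 μM final for 4 h, then PDGF-BB 20 ng/mL for 2 min. Lysates analysed by G-LISA (RBD-coated plate, antibody/HRP detection) for Rac1–GTP or RhoA–GTP. Mean ± SD of triplicates.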

Homo sapiens = species on record: Homo sapiens; experiment: Antimigratory activity against human smooth muscle cells assessed as inhibition of PDGF-BB-induced cell motility at 10 uM measured for 16 hrs by video microscopic analysis; type: functional, cell-based
Method in brief: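 SMCs seeded at 2 × 10^4 per well of 24-well tray in DMEM + 10% FCS, moved to 0.4% FCS for 48 h. Compound added at 10 μM final together with PDGF-BB 20 ng/mL. Time-lapse video microscopy at 37 °C for 16 h; cells manually tracked and distance covered measured for 10 cells per condition from three independent experiments, mean ± SD.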

[3] = molecular target: Transforming protein RhoA (Homo sapiens) (UniProt P61586); experiment: Activation of RhoA in human smooth muscle cells assessed as PDGF-BB stimulated GTP bound protein level at 10 uM preincubated for 4 hrs followed by PDGF-BB stimulation measured after 2 mins by G-LISA assay; type: cell-based; method in brief: as §1
Sequence of Transforming protein RhoA (Homo sapiens) (P61586 whole entry): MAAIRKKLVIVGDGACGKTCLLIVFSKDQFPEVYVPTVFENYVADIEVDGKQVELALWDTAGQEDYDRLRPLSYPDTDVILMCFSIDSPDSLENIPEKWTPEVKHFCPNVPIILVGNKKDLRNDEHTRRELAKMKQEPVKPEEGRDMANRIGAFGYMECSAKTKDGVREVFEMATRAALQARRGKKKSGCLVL

Row | SMILES | IC50 [1] [µM] | inhibition [1] | inhibition [2] | inhibition (Homo sapiens) | Activity [3]
1 | CCOC(=O)[C@]1(N)[C@@H]2C[C@@H](C[C@H]2c2cccc(Nc3ccc(N)cc3)c2)[C@@H]1Sc1ccccc1 (relative stereo) | 2.5 | Dose-dependent effect | 75% | Active | Active
2 | CCOC(=O)[C@@]1(N)[C@@H]2C[C@@H](C[C@H]2c2cccc(Nc3ccc(N)cc3)c2)[C@@H]1Sc1ccccc1 (relative stereo) | – | – | Active | – | Active
3 | CCOC(=O)[C@@]1(N)[C@@H]2C[C@@H]([C@@H](c3cccc(Nc4ccc(N)cc4)c3)C2)[C@@H]1Sc1ccccc1 (relative stereo) | – | – | Active | – | Active
4 | CCOC(=O)[C@]1(N)[C@@H]2C[C@@H](C[C@H]2c2cccc(Nc3ccc(N)cc3)c2)[C@H]1Sc1ccccc1 (relative stereo) | – | – | Active | – | Active
5 | CCOC(=O)[C@]1(N)[C@@H]2C[C@@H]([C@@H](c3cccc(Nc4ccc(N)cc4)c3)C2)[C@@H]1Sc1ccccc1 (relative stereo) | – | – | Active | – | Active
6 | CCOC(=O)[C@]1(N)[C@@H]2C[C@@H]([C@@H](c3cccc(Nc4ccc(N)cc4)c3)C2)[C@H]1Sc1ccccc1 (relative stereo) | – | – | Active | – | Active
